From ChEMBL document CHEMBL5247575 (J Med Chem, 2018)

Assays:
Bacteria = experiment: Inhibition of bacteria KPC-2 assessed as half life using nitrocefin as substrate
Acinetobacter baumannii [1] = experiment: Synergistic antibacterial activity against Acinetobacter baumannii PR474 producing OXA-23/24/40 assessed as cefepime MIC at 8 ug/ml by broth microdilution method; assay type: functional; details: dose 8 µg/ml
Escherichia coli [2] = experiment: Synergistic antibacterial activity against Escherichia coli DH10B transfected with pBC SK (-) OXA-48 assessed as meropenem MIC at 4 ug/ml by broth microdilution method; assay type: functional; details: dose 4 µg/ml
How it was run: (§1)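 Broth microdilution per CLSI guidelines, using custom frozen panels. […] Each partner drug was also tested alone. MICs were run in triplicate and the modal value is reported.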

Klebsiella pneumoniae [3] = experiment: Synergistic antibacterial activity against Klebsiella pneumoniae 761/1723 producing KPC-3 assessed as meropenem MIC at 8 ug/ml by broth microdilution method; assay type: functional; details: dose 8 µg/ml
Pseudomonas aeruginosa [4] = experiment: Synergistic antibacterial activity against Pseudomonas aeruginosa 839 assessed as cefepime MIC at 8 ug/ml by broth microdilution method; assay type: functional; details: dose 8 µg/ml
Acinetobacter baumannii [5] = experiment: Synergistic antibacterial activity against Acinetobacter baumannii PR440 producing OXA-23/24/40 assessed as meropenem MIC at 4 ug/ml by broth microdilution method; assay type: functional; details: dose 4 µg/ml
Klebsiella pneumoniae [6] = experiment: Synergistic antibacterial activity against Klebsiella pneumoniae 1354/2241 producing KPC-3 assessed as meropenem MIC at 4 ug/ml by broth microdilution method; assay type: functional; details: dose 4 µg/ml; how it was run: as §1
Klebsiella pneumoniae [7] = experiment: Synergistic antibacterial activity against Klebsiella pneumoniae 761/1723 producing KPC-3 assessed as cefepime MIC at 4 ug/ml by broth microdilution method; assay type: functional; details: dose 4 µg/ml; how it was run: as §1
Escherichia coli [8] = experiment: Synergistic antibacterial activity against Escherichia coli DH10B transfected with pBC SK (-) PDC-3 assessed as cefepime MIC at 4 ug/ml by broth microdilution method; assay type: functional; details: dose 4 µg/ml; how it was run: as §1
Klebsiella pneumoniae [9] = experiment: Synergistic antibacterial activity against Klebsiella pneumoniae jefferson 1775 producing OXA-48 assessed as cefepime MIC at 4 ug/ml by broth microdilution method; assay type: functional; details: dose 4 µg/ml
Escherichia coli [10] = experiment: Synergistic antibacterial activity against Escherichia coli DH10B transfected with pBR322-catI-KPC-2 assessed as cefepime MIC at 8 ug/ml by broth microdilution method; assay type: functional; details: dose 8 µg/ml; how it was run: as §1
Acinetobacter baumannii [11] = experiment: Synergistic antibacterial activity against Acinetobacter baumannii PR420 producing OXA-23/24/40 assessed as meropenem MIC at 8 ug/ml by broth microdilution method; assay type: functional; details: dose 8 µg/ml
Klebsiella pneumoniae [12] = experiment: Synergistic antibacterial activity against Klebsiella pneumoniae 977/1916 producing KPC-3 assessed as cefepime MIC at 4 ug/ml by broth microdilution method; assay type: functional; details: dose 4 µg/ml
Escherichia coli [13] = experiment: Synergistic antibacterial activity against Escherichia coli DH10B transfected with pBC SK (-) KPC-3 assessed as cefepime MIC at 4 ug/ml by broth microdilution method; assay type: functional; details: dose 4 µg/ml
Pseudomonas aeruginosa [14] = experiment: Synergistic antibacterial activity against Pseudomonas aeruginosa 839 assessed as meropenem MIC at 8 ug/ml by broth microdilution method; assay type: functional; details: dose 8 µg/ml
Klebsiella pneumoniae [15] = experiment: Synergistic antibacterial activity against Klebsiella pneumoniae 1315/2198 producing KPC-3 assessed as meropenem MIC at 8 ug/ml by broth microdilution method; assay type: functional; details: dose 8 µg/ml; how it was run: as §1
Klebsiella pneumoniae [16] = experiment: Synergistic antibacterial activity against Klebsiella pneumoniae CAV 1636 producing OXA-181 assessed as cefepime MIC at 4 ug/ml by broth microdilution method; assay type: functional; details: dose 4 µg/ml
Acinetobacter baumannii [17] = experiment: Synergistic antibacterial activity against Acinetobacter baumannii PR323 producing OXA-24/40 assessed as meropenem MIC at 4 ug/ml by broth microdilution method; assay type: functional; details: dose 4 µg/ml
Acinetobacter baumannii [18] = experiment: Synergistic antibacterial activity against Acinetobacter baumannii PR448 producing OXA-23 assessed as cefepime MIC at 8 ug/ml by broth microdilution method; assay type: functional; details: dose 8 µg/ml
How it was run: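 Broth microdilution per CLSI guidelines in frozen panels. Test compound held at fixed 8 mg/L while the partner β-lactam concentration was increased. Run in triplicate; modal MIC reported.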

Pseudomonas aeruginosa [19] = experiment: Synergistic antibacterial activity against Pseudomonas aeruginosa CL232 assessed as meropenem MIC at 8 ug/ml by broth microdilution method; assay type: functional; details: dose 8 µg/ml
Acinetobacter baumannii [20] = experiment: Synergistic antibacterial activity against Acinetobacter baumannii PR474 producing OXA-23/24/40 assessed as meropenem MIC at 8 ug/ml by broth microdilution method; assay type: functional; details: dose 8 µg/ml
Klebsiella pneumoniae [21] = experiment: Synergistic antibacterial activity against Klebsiella pneumoniae 972/1910 producing KPC-3 assessed as cefepime MIC at 8 ug/ml by broth microdilution method; assay type: functional; details: dose 8 µg/ml
Acinetobacter baumannii [22] = experiment: Synergistic antibacterial activity against Acinetobacter baumannii PR363 producing OXA-23 assessed as meropenem MIC at 4 ug/ml by broth microdilution method; assay type: functional; details: dose 4 µg/ml
Klebsiella pneumoniae [23] = experiment: Synergistic antibacterial activity against Klebsiella pneumoniae 901/1860 producing KPC-3 assessed as meropenem MIC at 4 ug/ml by broth microdilution method; assay type: functional; details: dose 4 µg/ml
Klebsiella pneumoniae [24] = experiment: Synergistic antibacterial activity against Klebsiella pneumoniae 972/1910 producing KPC-3 assessed as meropenem MIC at 4 ug/ml by broth microdilution method; assay type: functional; details: dose 4 µg/ml
Klebsiella pneumoniae [25] = experiment: Synergistic antibacterial activity against Klebsiella pneumoniae 1084/1957 producing KPC-3 assessed as meropenem MIC at 4 ug/ml by broth microdilution method; assay type: functional; details: dose 4 µg/ml; how it was run: as §1
Klebsiella pneumoniae [26] = experiment: Synergistic antibacterial activity against Klebsiella pneumoniae 1398/2291 producing KPC-3 assessed as meropenem MIC at 8 ug/ml by broth microdilution method; assay type: functional; details: dose 8 µg/ml; how it was run: as §1
Klebsiella pneumoniae [27] = experiment: Synergistic antibacterial activity against Klebsiella pneumoniae 11978 producing OXA-48 assessed as meropenem MIC at 4 ug/ml by broth microdilution method; assay type: functional; details: dose 4 µg/ml; how it was run: as §1
Acinetobacter baumannii [28] = experiment: Synergistic antibacterial activity against Acinetobacter baumannii PR408 producing OXA-24/40 assessed as cefepime MIC at 8 ug/ml by broth microdilution method; assay type: functional; details: dose 8 µg/ml
Acinetobacter baumannii [29] = experiment: Synergistic antibacterial activity against Acinetobacter baumannii PR363 producing OXA-23 assessed as cefepime MIC at 8 ug/ml by broth microdilution method; assay type: functional; details: dose 8 µg/ml
Acinetobacter baumannii [30] = experiment: Synergistic antibacterial activity against Acinetobacter baumannii PR448 producing OXA-23 assessed as cefepime MIC at 4 ug/ml by broth microdilution method; assay type: functional; details: dose 4 µg/ml
Acinetobacter baumannii [31] = experiment: Synergistic antibacterial activity against ADC deleted Acinetobacter baumannii assessed as meropenem MIC at 8 ug/ml by broth microdilution method; assay type: functional; details: dose 8 µg/ml
Klebsiella pneumoniae [32] = experiment: Synergistic antibacterial activity against Klebsiella pneumoniae 776/1742 producing KPC-2 assessed as meropenem MIC at 4 ug/ml by broth microdilution method; assay type: functional; details: dose 4 µg/ml
Klebsiella pneumoniae [33] = experiment: Synergistic antibacterial activity against Klebsiella pneumoniae 1398/2291 producing KPC-3 assessed as cefepime MIC at 4 ug/ml by broth microdilution method; assay type: functional; details: dose 4 µg/ml; how it was run: as §1
Klebsiella pneumoniae [34] = experiment: Synergistic antibacterial activity against Klebsiella pneumoniae 440/1360 producing KPC-2 assessed as cefepime MIC at 4 ug/ml by broth microdilution method; assay type: functional; details: dose 4 µg/ml; how it was run: as §1
Acinetobacter baumannii [35] = experiment: Synergistic antibacterial activity against Acinetobacter baumannii PR420 producing OXA-23/24/40 assessed as cefepime MIC at 4 ug/ml by broth microdilution method; assay type: functional; details: dose 4 µg/ml
Escherichia coli [36] = experiment: Synergistic antibacterial activity against Escherichia coli DH10B transfected with pBC SK (-) KPC-3 assessed as meropenem MIC at 8 ug/ml by broth microdilution method; assay type: functional; details: dose 8 µg/ml

Row | Compound | T1/2 (Bacteria) [min] | MIC (Acinetobacter baumannii [1]) [µg/mL] | MIC (Escherichia coli [2]) [µg/mL] | MIC (Klebsiella pneumoniae [3]) [µg/mL] | MIC (Pseudomonas aeruginosa [4]) [µg/mL] | MIC (Acinetobacter baumannii [5]) [µg/mL] | MIC (Klebsiella pneumoniae [6]) [µg/mL] | MIC (Klebsiella pneumoniae [7]) [µg/mL] | MIC (Escherichia coli [8]) [µg/mL] | MIC (Klebsiella pneumoniae [9]) [µg/mL] | MIC (Escherichia coli [10]) [µg/mL] | MIC (Acinetobacter baumannii [11]) [µg/mL] | MIC (Klebsiella pneumoniae [12]) [µg/mL] | MIC (Escherichia coli [13]) [µg/mL] | MIC (Pseudomonas aeruginosa [14]) [µg/mL] | MIC (Klebsiella pneumoniae [15]) [µg/mL] | MIC (Klebsiella pneumoniae [16]) [µg/mL] | MIC (Acinetobacter baumannii [17]) [µg/mL] | MIC (Acinetobacter baumannii [18]) [µg/mL] | MIC (Pseudomonas aeruginosa [19]) [µg/mL] | other results
1 | O=C(NNC(=O)[C@@H]1CC[C@@H]2CN1C(=O)N2OS(=O)(=O)O)[C@@H]1CCCNC1 [ZIDEBACTAM] | 29 | 8 | ≤ 0.12 | ≤ 0.12 | 0.5 | > 16 | ≤ 0.12 | ≤ 0.12 | ≤ 0.12 | ≤ 0.12 | ≤ 0.12 | > 16 | ≤ 0.12 | ≤ 0.12 | ≤ 0.12 | ≤ 0.12 | ≤ 0.12 | > 16 | 8 | > 16 | MIC (Acinetobacter baumannii [20]): > 16 µg/mL; MIC (Klebsiella pneumoniae [21]): ≤ 0.12 µg/mL; MIC (Acinetobacter baumannii [22]): > 16 µg/mL; MIC (Klebsiella pneumoniae [23]): ≤ 0.12 µg/mL; MIC (Klebsiella pneumoniae [24]): ≤ 0.12 µg/mL; MIC (Klebsiella pneumoniae [25]): ≤ 0.12 µg/mL; MIC (Klebsiella pneumoniae [26]): ≤ 0.12 µg/mL; MIC (Klebsiella pneumoniae [27]): ≤ 0.12 µg/mL; MIC (Acinetobacter baumannii [28]): 16 µg/mL; MIC (Acinetobacter baumannii [29]): 8 µg/mL; MIC (Acinetobacter baumannii [30]): 4 µg/mL; MIC (Acinetobacter baumannii [31]): ≤ 0.12 µg/mL; MIC (Klebsiella pneumoniae [32]): ≤ 0.12 µg/mL; MIC (Klebsiella pneumoniae [33]): ≤ 0.12 µg/mL; MIC (Klebsiella pneumoniae [34]): ≤ 0.12 µg/mL; MIC (Acinetobacter baumannii [35]): > 16 µg/mL; MIC (Escherichia coli [36]): ≤ 0.12 µg/mL
2 | O=C(NNC(=O)[C@@H]1CC[C@@H]2CN1C(=O)N2OS(=O)(=O)O)[C@@H]1CCNC1 | 33 | 8 | ≤ 0.12 | ≤ 0.12 | ≤ 0.12 | > 16 | ≤ 0.12 | ≤ 0.12 | ≤ 0.12 | ≤ 0.12 | ≤ 0.12 | > 16 | ≤ 0.12 | ≤ 0.12 | ≤ 0.12 | ≤ 0.12 | ≤ 0.12 | > 16 | 8 | 16 | MIC (Acinetobacter baumannii [20]): > 16 µg/mL; MIC (Klebsiella pneumoniae [21]): ≤ 0.12 µg/mL; MIC (Acinetobacter baumannii [22]): > 16 µg/mL; MIC (Klebsiella pneumoniae [23]): ≤ 0.12 µg/mL; MIC (Klebsiella pneumoniae [24]): ≤ 0.12 µg/mL; MIC (Klebsiella pneumoniae [25]): ≤ 0.12 µg/mL; MIC (Klebsiella pneumoniae [26]): ≤ 0.12 µg/mL; MIC (Acinetobacter baumannii [28]): 16 µg/mL; MIC (Acinetobacter baumannii [29]): 8 µg/mL; MIC (Acinetobacter baumannii [30]): 4 µg/mL; MIC (Acinetobacter baumannii [31]): ≤ 0.12 µg/mL; MIC (Klebsiella pneumoniae [32]): ≤ 0.12 µg/mL; MIC (Klebsiella pneumoniae [33]): ≤ 0.12 µg/mL; MIC (Klebsiella pneumoniae [34]): ≤ 0.12 µg/mL; MIC (Escherichia coli [36]): ≤ 0.12 µg/mL
